Measurements from the EternaBench riboswitch data.

Test system: MS2 coat protein
Assay: apparent Kd, MS2 coat protein; higher = weaker binding; RNA-MaP array; FMN 200 µM where present
Procedure, shortened: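 Designs were transcribed by stalled E. coli RNA polymerase on Illumina sequencing-chip clusters. They were titrated with SNAP-549-labelled MS2 coat protein from 0.7 or 1.5 nM, doubling to 3 µM, without and then with constant ligand. Buffer: 100 mM Tris-HCl pH 7.5, 80 mM KCl, 4 mM MgCl2, BSA, DTT, yeast tRNA, Tween-20. Green signal was normalised to red-channel RNA signal and control-cluster median Fmax. Apparent Kd is the median of filtered per-cluster binding-curve fits.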

[1] = designed as: ON switch for flavin mononucleotide, no ligand
[2] = ligand present: flavin mononucleotide, designed as: ON switch for flavin mononucleotide
[3] = designed as: OFF switch for flavin mononucleotide, no ligand
[4] = ligand present: flavin mononucleotide, designed as: OFF switch for flavin mononucleotide

Sequence	apparent Kd [1]	apparent Kd [2]	apparent Kd [3]	apparent Kd [4]
AUAGCUCUCUAGAAGGUCCAACCAGUAUUCCAUCAGGUAAAUACGGUAGGGAGGAUAUGGGACAUGAGGAUCACCCAUGUGUAG	42.2 nM	25.2 nM	–	–
AUAGGCCUAGGAUAUACAUGAGGAUCACCCAUGUUAACACUUCAAUCAAGUUAAUAUUGUAGAAGGAGGAAUAA	–	–	30.4 nM	29.4 nM
AUAGUAGAAGUGAGGAUAUCGUAGAUUUUAGGAAACGAGAAGGCACAUGAGGAUCACCCAUGUAAGAUGGAGGU	–	–	280 nM	298 nM
AUAGUGCCCGAGAAGGACGUACCACAUGUUGAUCACCGAUAUAAGGAACGUAGGAUAUUGGACAUGAGGAUCACCCAUGUGGAU	87.5 nM	162 nM	–	–
AUAUAACAUGAGGAUCACCCAUGUCAGGAUAUCGAACCCAACACAACCAAAAUGUCGGCGAGAAGGGACAAAAA	–	–	35.4 nM	32.7 nM
AUAUAACAUGAGGAUCACCCAUGUCUCUAAAGUCGAGGAUAUGGGCAGGUUAUAUCCGAACCAGAAGGCGGGUUAU	315 nM	717 nM	–	–
AUAUCACAUGAGGAUCACCCAUGUCAGGAUAUGAUACUAUGUACUUCGGUACAUAGUAUCAGAAGGGAUAUGAA	–	–	41.5 nM	69.9 nM
AUAUCUAUGUAAGGAUAUAGAUGGUAUACGCCUCCGACAUGAGGAUCACCCAUGUUAUAUUUUGUCUAGAAGGUACAUUGUCGG	383 nM	305 nM	–	–
AUAUCUCCCUAGAAGGUGGAACGACAAUUGCAUCACGUAGUUGGCGAUCCAAGGAUAUGGGACAUGAGGAUCACCCAUGUGGAU	16.4 nM	8.81 nM	–	–
AUAUGAAAGAUAGGAUAUACUGAGGUUGAAUGGGUAGAAGGAUCGAUAGUGAAGAAUACAUGAGGAUCACCCAUGUUGUGGAUU	556 nM	209 nM	–	–
AUAUGAGAAGCAGGAUAUGUGAAAAAAAAACAUACAGAAGGGUUUAUGGGACAACAUGAGGAUCACCCAUGUUCUCUGUGAUGA	65.2 nM	71 nM	–	–
AUAUGAUAGAUAGGAUAUACAGUGGUUUUAUAAGUAGAAGGAUCAAAUGGGAAUUAUACAUGAGGAUCACCCAUGUUUUUGGAU	58.6 nM	40.4 nM	–	–
AUAUGAUAGAUAGGAUAUACUAUGGUUGAAGAAGUAGAAGGAUCAAUAGGGAAAUGUACAUGAGGAUCACCCAUGUUAUGGAUU	29.7 nM	26.9 nM	–	–
AUAUGAUAGAUAGGAUAUACUGAGGUUGAAUGGGUAGAAGGAUCGAUAGGGAAGACUACAUGAGGAUCACCCAUGUUGUGGAUU	88.4 nM	52.6 nM	–	–
AUAUUUAAUGAGGAUAUCGUUGCGGGUACGUAGCGAGAAGGCAUUACAUGAGGAUCACCCAUGUAGUGUGGGUU	–	–	21.3 nM	68.3 nM
AUAUUUAUUUAGAAGGACAUGAGGAUCACCCAUGUCGCUGGGCGCGGGAAACCGUGCGCGGCCAUGUAGGAUAUAGGUAGAUAU	–	–	14.4 nM	12.4 nM
AUAUUUGUGUAGAAGGUACGUGAUUAGUCAAAGUAAGGAUAUACUGACAUGAGGAUCACCCAUGUUUAAAUAGUUAAAUGUUCU	10.9 nM	8.01 nM	–	–
AUCAGCACGUGAGGAUAUGCGUCACUGCGUCAGCAGUGCGGUAAGAUCACAUGAGGAUCACCCAUGUAGAAGGCACGAGCUGAU	–	–	21.4 nM	49.8 nM
AUCAGCUCGGCAGGAUAUACAUCACUGCUUCGGCAGUGUAUUAAGAUCACAUGAGGAUCACCCAUGUAGAAGGGCCGAGCUGAU	–	–	34.1 nM	389 nM
AUCAGCUCGUCAGGAUAUACAUCACUGCUUCGGCAGUGUAUUAAGAUUACAUGAGGAUCACCCAUGUAGAAGGGACGAGCUGAU	–	–	17.2 nM	20.8 nM
AUCAGCUCGUCAGGAUAUACGUCACUGAGUCAGCAGUGUGGUAAGAUCACAUGAGGAUCACCCAUGUAGAAGGGACGAGCUGAU	–	–	16.3 nM	241 nM
AUCAGCUCGUCAGGAUAUACGUCACUGCGUCAGAAGUGUGGUAAGAUCACAUGAGGAUCACCCAUGUAGAAGGGACGAGCUGAU	–	–	23.4 nM	253 nM
AUCAGCUCGUCAGGAUAUACGUCACUGCGUCAGCAGUGUGGUAAGAUCACAUGAGGAUCACCCAUGUAGAAGGGACGAACUGAU	–	–	13.6 nM	292 nM
AUCAGCUCGUCAGGAUAUACGUCACUGCGUCAGCAGUGUUGUAAGAUCACAUGAGGAUCACCCAUGUAGAAGGGACGAGCUGAU	–	–	5.91 nM	10.2 nM
AUCAGCUCGUCAGGAUAUACGUCACUGCGUCCGCAGUGUGGUAAGAUCACAUGAGGAUCACCCAUGUAGAAGGGACGAGCUGAU	–	–	13.8 nM	264 nM
AUCAGCUCGUCAGGAUAUACGUCACUGCUUCAGCAGUGUGGUAAGAUCACAUGAGGAUCACCCAUGUAGAAGGGACGAGCUGAU	–	–	14.1 nM	268 nM
AUCAGCUCGUCAGGAUAUACGUCACUGCUUCGGCAGUGUGGUAAGAUCACAUGAGGAUCACCCAUGUAGAAGGGACGAGCUGAU	–	–	38.4 nM	754 nM
AUCAGCUGGUCAGGAUAUACGUCACUGCGUCAGCAGUGUGGUAAGAUCACAUGAGGAUCACCCAUGUAGAAGGGACGAGCUGAU	–	–	14.5 nM	286 nM

Sequence	apparent Kd [1]	apparent Kd [2]	apparent Kd [3]	apparent Kd [4]
AUCAUGUAAGGAUAUCUUAUAUGGAUCUUCGGAUCAAGUUAAGAGAAGGUACAUGAGGAUCACCCAUGUAUAAC	–	–	23.2 nM	35.8 nM
AUCCGGCGUGUAGGAUAUGGAUCCGAUUAGGAUCCAGAAGGACAUGAGGAUCACCCAUGUACAUGUAAACAGUCAUCACCGGAC	–	–	11.5 nM	136 nM
AUCCUGCGAGGAUAUACAUAAUUUUUUUCAUUUUGUUUCGAACAUGAGGAUCACCCAUGUAGAAGGUGCUACAC	–	–	32.1 nM	29 nM
AUCGAACAUGAGGAUCACCCAUGUUAGGAUAUUGGAUAGCGCGCUGGUGUAGUGUAUCCAAGAAGGGACUGGUG	–	–	66.5 nM	101 nM
AUCGUGCAGCUUUGCUGUACGCGUACAUGAGGAUCACCCAUGUAGGAUAUGGUAGGCAAAGCUUACUAGAAGGAUAUAGUGAUC	–	–	61.9 nM	54 nM
AUCGUUGGAGGAUAUGCUUGGAAAAAAAAAAAAAAAAAAAAACAUGAGGAUCACCCAUGUAGAAGGUCAAUGGA	–	–	52.6 nM	47.2 nM
AUCUUGUCAGGAUAUCUGACAAGUGACUUCGGUCACAGUUCAGAGAAGGUACAUGAGGAUCACCCAUGUAGAAC	–	–	17.4 nM	18.6 nM
AUGACUCUAGGAUAUUAGCGGGCCUACAUGAGGAUCACCCAUGUCGUGUCGCGGGUAUGCUGAGAAGGAGAGCACA	–	–	14.2 nM	17.9 nM
AUGCCUUAUGUAGGAUAUGCAUAGAGUUGCUAUGCAGAAGGACAUGAGGAUCACCCAUGUAUGUAUACCUUACAAAUCUAGCAU	–	–	38.6 nM	230 nM
AUGCCUUAUGUAGGAUAUGCAUAGCGUUGCUAUGCAGAAGGACAUGAGGAUCACCCAUGUAUGUAUUCCAUACAUAUCUGGCAU	–	–	26.8 nM	343 nM
AUGCUCGUGUGAGGAUAUGCCGCCGUUUCGGCUGCAGAAGGUGCUACGUUACAUGAGGAUCACCCAUGUCUCUGUUGUUUCGUG	24.4 nM	25.5 nM	–	–
AUGCUUCUCUCAGGAUAUUACAACAUGAGGAUCACCCAUGUACAUGACAUGACGAUCACGCAUGUUAAGAAGGGAGAGAAGCAU	–	–	718 nM	583 nM
AUGGAUACCACAGGAUAUGCCCGGGAUACCCGGGCAGAAGGGUGGUCCAUCCUAUGUAAAUACAUGAGGAUCACCCAUGUGUCC	351 nM	257 nM	–	–
AUGGAUAUCACAGGAUAUGCUAAGGAUACCUUAGCAGAAGGGUGAUCCAUCCUAUGGCUGCACAUGAGGAUCACCCAUGUGUCC	124 nM	11.8 nM	–	–
AUGGCGACGUAGAAGGGUGACAUGAGGAUCACCCAUGUGCCGAUACUUCUCGAGAUGUGUCGGCCACAGGAUAUACGUACCAUC	52.3 nM	58.3 nM	–	–
AUGUCGCACCAGAAGGGUCAACCAAUAAAUUAGACAGGAUAUGGGCGAUAAGUAUGUCGCGACAUGAGGAUCACCCAUGUCCGG	11.6 nM	5.95 nM	–	–
AUGUCUCUAGGAUAUUAGCGGAUCUACAUGAGGAUCACCCAUGUCGUGUCGCAGAUGUGCUGAGAAGGAGAGCACA	–	–	15.2 nM	19 nM
AUGUGACGGUGCGCAUGUGGACGGAGAAGGCAGACAUGAGGAUCACCCAUGUGAGCCUGCUAUUCUGAGGAUAUCCGUUCGCAC	–	–	31.7 nM	158 nM
AUGUGGUGCGUAGGAUAUCAUUGAGGGUCACCCUGAGAAGGACGUGAGGACAUGAGGAUCACCCAUGUGGAUCACCCAUGUCAU	–	–	245 nM	288 nM
AUGUUACAUGAGGAUCACCCAUGUGAGGAUAUGUGUACCGGUAAAAAAGUGUUUGGCCACAGAAGGCAUUUGGG	–	–	44.5 nM	84.5 nM
AUUAAGUGAGGAUAUACAAGAUCGCUUACCGCCAAAGGCGGACAUGAGGAUCACCCAUGUAGAAGGCACAAAUU	–	–	45.7 nM	270 nM
AUUAAUUAAUUAAUACAUGAGGAUCACCCAUGUAAUAAGAUCUAGGAUAUCAGCUCGAUUAGAGCUGAGAAGGAGAUCACAUGU	46.8 nM	39.5 nM	–	–
AUUACAUGAGGAUCACCCAUGUACGGCACGUUUCAAAACACUGAGGAUAUACGAUAUGUAGGAACGUAGAAGGCAGUGGGUGCA	99.7 nM	34 nM	–	–
AUUAUGUUAGGAUAUGCUUAUGGUGGAUAGUCCAAUAUGAUGCAGAAGGGACAUGAGGAUCACCCAUGUACUGA	–	–	24.9 nM	27.3 nM
AUUAUUAUAAAUUUGGCAAGAAUCAGAAGGCGUUACAUGAGGAUCACCCAUGUUUUGUAUAGUAACGAGGAUAUGAUAUGGAAA	–	–	17 nM	12.9 nM
AUUCCUAAUGUUAGGAUAUGCGACGGGUGACCGUUGCAGAAGGAACAUGAGGAUCACCCAUGUUUAAUAAAAUC	–	–	17.3 nM	111 nM
AUUCCUCCUGUGAGGAUAUGCGUUUCGCACUCGUCGCAGAAGGCACAUGAGGAUCACCCAUGUGAGUUACCAAA	–	–	14.8 nM	20 nM
